The values below come from ChEMBL document CHEMBL1133430, “8-Methylureido-4,5-dihydro-4-oxo-10H-imidazo[1,2-a]indeno[1,2-e]pyrazines: highly potent in vivo AMPA antagonists” (Bioorg Med Chem Lett, 2000).

Test [1] addresses Glutamate receptor ionotropic, AMPA (Rattus norvegicus, UniProt P19490+P19491+P19492+P19493). Nature of the test: The compound was tested for its affinity for Ionotropic glutamate receptor AMPA in in vitro binding assay on rat cortical membrane preparations using [3H]AMPA as ligand.
The target in test [2] is Glutamate NMDA receptor. Kind of test: In vitro affinity for N-methyl-D-aspartate glutamate receptor 1 using [3H]5,7-dichlorokynurenate([3H]-DCKA) as ligand. It is filed as protein-complex assay. In outline: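 Competition binding on rat cerebral cortex membranes at the NMDA receptor glycine site. IC50 is the mean of at least three determinations, each using at least three test concentrations run in triplicate.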

In test [3] the test system is Mus musculus. Nature of the test: Tested in vivo as the dose which protected 50% of the animals from a tonic convulsion (six male CDI mice/dose of compound) after intraperitoneal administration in DBA test. It is filed as functional. The essentials:
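Audiogenic seizure test in DBA/2 mice. Compound given ip in 1% Tween-80 in water, 30 min before the sound challenge. Six mice per dose, three doses plus a vehicle-treated group.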

For test [4], the system named is Mus musculus. Nature of the test: Tested in vivo as the dose which protected 50% of the animals from a tonic convulsion (six male CDI mice/dose of compound) after intraperitoneal administration in MES test. It is filed as functional. The essentials:
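Maximal electroshock (MES) convulsions in male CD1 mice. Compound given ip in 1% Tween-80 in water, 30 min before challenge. Six mice per dose, at least three doses plus a vehicle-alone group. ED50 (mg/kg) is the dose protecting 50% of animals from tonic convulsion.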

The species named for test [5] is Rattus norvegicus. Kind of test: The compound was tested for its inhibition of currents generated by 50 uM Kainate in Xenopus oocytes injected with rat brain mRNA. Type of test: functional. In outline:
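Xenopus oocytes injected with rat brain mRNA; AMPA receptor currents evoked by a submaximal kainate concentration, recorded electrophysiologically. Drug stocks in water or DMSO, diluted into recording medium. IC50 obtained by nonlinear least-squares fit to a sigmoidal equation.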

The test system of test [6] is Mus musculus. Nature of the test: Tested in vivo as the dose which protected 50% of the animals from a tonic convulsion (six male CDI mice/dose of compound) after intravenous administration in MES test. It is filed as functional. The essentials:
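Maximal electroshock (MES) convulsions in male CD1 mice. Compound given iv in saline, 5 min before challenge. Six mice per dose, at least three doses plus a vehicle-alone group. ED50 (mg/kg) is the dose protecting 50% of animals from tonic convulsion.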

For test [7], the system named is Mus musculus. Nature of the test: Tested in vivo as the dose which protected 50% of the animals from a tonic convulsion (six male CDI mice/dose of compound) after subcutaneous administration in MES test. It is filed as functional. As to conditions: sc. The essentials:
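Maximal electroshock (MES) convulsions in male CD1 mice. Compound given sc in 1% Tween-80 in water, 30 min before challenge. Six mice per dose, at least three doses plus a vehicle-alone group. ED50 (mg/kg) is the dose protecting 50% of animals from tonic convulsion.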

[8] abbreviates: Mus musculus, ip, read-out: ED50.

Some results are limits rather than exact numbers.

As usually defined, the IC50 is the concentration needed to halve the response being measured. A low value points to inhibition by little substance. With `Cc1ccc2c(c1)-c1nc(O)c3nccn3c1C2`, the IC50 in test [1] is greater than 100000 nM; in test [2], 2100 nM.
`O=C(Cc1ccccc1)Nc1ccc2c(c1)Cc1c-2nc(O)c2nccn12`: the values for the IC50 in test [1] and in test [2] were 180 nM and 100000 nM, respectively.
For orientation: ED50 means the dose at which the effect has come halfway, by size or by number of responders. With `CNC(=O)Nc1ccc2c(c1)C(CC(=O)O)c1c-2nc(O)c2nccn12` (stereo in doubt; (-)-3), the IC50 in test [1] stood at 39 nM; in test [5] it was 6.7 nM. Further, the median effective dose (ED50) in test [3] was 4.4 mg/kg; in test [4], 7 mg/kg.
Take `Oc1nc2c(n3ccnc13)Cc1cc(Cl)ccc1-2`: the IC50 in test [1] was 16000 nM; in test [2] it was greater than 100000 nM.
Turning to `O=C(NCCc1ccccc1)Nc1ccc2c(c1)Cc1c-2nc(O)c2nccn12`, the concentration for half-maximal inhibition (IC50) in test [1] is 130 nM; in test [2], greater than 100000 nM.
On the same counts, the results for `Oc1nc2c(n3ccnc13)Cc1ccc(Cl)cc1-2` are 3000 nM and 180 nM.
The like results for `O=C(NCc1ccccc1)Nc1ccc2c(c1)Cc1c-2nc(O)c2nccn12` were, in that order, 110 nM and 100000 nM.
The like results for `Oc1nc2c(n3ccnc13)Cc1ccc(F)cc1-2` were, in that order, 970 nM and 1000 nM.
`CNC(=O)Nc1ccc2c(c1)/c(=C/C(=O)O)c1c2nc(O)c2nccn21`: the values for the half-inhibitory concentration (IC50) in test [1], in test [2] and in test [5] (Rattus norvegicus) were 19 nM, 100000 nM and 3 nM, respectively. Further, the ED50 in test [3] (setting [8]) stood at 1.6 mg/kg; in test [4] (setting [8]), 11 mg/kg; in test [6], 5.6 mg/kg.
With `Oc1nc2c(n3ccnc13)Cc1ccccc1-2`, in test [4] (ip), the 50% effect level (ED50) was put at a dose of 62 mg/kg. For the same compound, the Kb in test [5] (Rattus norvegicus) is 1.8 nM.
On to `O=C(Nc1ccccc1)Nc1ccc2c(c1)Cc1c-2nc(O)c2nccn12`, for which the figures for the IC50 in test [1] and in test [2] were 620 nM and greater than 100000 nM, respectively.
The like results for `COc1ccc2c(c1)Cc1c-2nc(O)c2nccn12` were, in that order, 3300 nM and 5300 nM.
With `CCOC(=O)Nc1ccc2c(c1)Cc1c-2nc(O)c2nccn12`, the IC50 in test [1] was determined as 670 nM; in test [2] it was 8400 nM.
The like results for `Oc1nc2c(n3ccnc13)Cc1cc(Br)ccc1-2` were, in that order, 2000 nM and greater than 100000 nM.
With `O=C(Nc1ccc2c(c1)Cc1c-2nc(O)c2nccn12)c1ccccc1`, the IC50 is 450 nM in test [1] and greater than 100000 nM in test [2].
The like results for `NC(=O)Nc1ccc2c(c1)Cc1c-2nc(O)c2nccn12` were, in that order, 1250 nM and greater than 100000 nM.
As to `Oc1nc2c(n3ccnc13)Cc1cc(-n3ccnc3)ccc1-2`, the IC50 was 100000 nM in test [1] and greater than 100000 nM in test [2].
For the compound `CNC(=O)Nc1ccc2c(c1)Cc1c-2nc(O)c2nccn12`, the half-maximal inhibitory concentration (IC50) in test [1] is 18 nM; in test [2], 100000 nM.
On the same counts, the results for `CC(=O)Nc1ccc2c(c1)Cc1c-2nc(O)c2nccn12` are 3250 nM and 10000 nM.
Take `CNC(=O)Nc1ccc2c(c1)C(CC(=O)O)c1c-2nc(O)c2nccn12` (single isomer, unassigned; (+)): the IC50 in test [1] stood at 4 nM; in test [2], 10000 nM; in test [5], 2 nM. Further, the ED50 in test [3] came to 0.9 mg/kg; in test [4] it was 1 mg/kg.
As for `CNC(=O)Nc1cccc2c1Cc1c-2nc(O)c2nccn12`, the figures for the IC50 in test [1] and in test [2] were 300 nM and 2300 nM, respectively.
The like results for `O=S(=O)(O)c1ccc2c(c1)Cc1c-2nc(O)c2nccn12` were, in that order, 30000 nM and greater than 100000 nM.
As for `Oc1nc2c(n3ccnc13)Cc1cc(F)ccc1-2`, the values for the IC50 in test [1] and in test [2] were 250 nM and 7800 nM, respectively.
For the compound `CNC(=O)Nc1ccc2c(c1)C(CC(=O)O)c1c-2nc(O)c2nccn12` (racemic), the results for the IC50 in test [1], in test [2] and in test [5] were 8 nM, 14000 nM and 20 nM, respectively. The ED50 in test [3] turned out to be 0.6 mg/kg; in test [4] it was 1.8 mg/kg; in test [6], 1 mg/kg; in test [7], 2 mg/kg.
Regarding `Oc1nc2c(n3ccnc13)Cc1c(F)cccc1-2`, the IC50 came to 900 nM in test [1] and 100000 nM in test [2].
For `Oc1nc2c(n3ccnc13)Cc1c(Cl)cccc1-2`, the IC50 in test [1] was 17000 nM; in test [2] it was 100000 nM.
The like results for `Cc1ccc2c(c1)Cc1c-2nc(O)c2nccn12` were, in that order, 30000 nM and greater than 100000 nM.
The like results for `CCNC(=O)Nc1ccc2c(c1)Cc1c-2nc(O)c2nccn12` were, in that order, 86 nM and 10000 nM.
With `Nc1ccc2c(c1)Cc1c-2nc(O)c2nccn12`, the concentration for half-maximal inhibition (IC50) in test [1] turned out to be 5600 nM; in test [2], 22000 nM.
On the same counts, the results for `CN(C)C(=O)Nc1ccc2c(c1)Cc1c-2nc(O)c2nccn12` are 37 nM and 100000 nM.
Consider `O=c1[nH]c2cc(-n3ccnc3)c([N+](=O)[O-])cc2[nH]c1=O` [YM-90K], for which the ED50 amounted to 15 mg/kg in test [3] (ip), 12 mg/kg in test [4] (ip) and 12 mg/kg in test [6]. For the same compound, the IC50 in test [5] (Rattus norvegicus) is 260 nM.
